Eight compounds from ChEMBL document CHEMBL1150855, “Five new prenylated stilbenes from the root bark of Lonchocarpus chiricanus” (2001) can be followed below.

Values after ≈ are worked out from the molar mass of the structure shown. Active and inactive are the calls of the source. The calls are words filed in the database; no cut-off is given here. A value given as a limit tells only on which side of the number the result lay.

Test [1] relates to Cladosporium cucumerinum. As to the kind of experiment: Antifungal activity against Cladosporium cucumerinum at 100 ug after 2 to 3 days by bioautographic TLC assay. In kind it is functional, organism-based. A digest of the protocol:
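Compounds in dichloromethane (1 mg/mL stock) were geometrically diluted across 1 to 0.015 mg/mL, and 10 µL of each dilution was applied to silica gel TLC plates. Plates were covered with C. cucumerinum in nutritive medium and incubated 2-3 days in moist boxes. The read-out was the minimal amount (µg) giving a clear inhibition zone on a dark gray background, up to 100 µg. Nystatin in MeOH served as the reference.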

The subject of test [2] is Aedes aegypti. As to the kind of experiment: Larvicidal activity against Aedes aegypti larvae assessed as minimum concentration required to kill all larvae after 24 hrs by dilution test. It is filed as functional. The procedure, abridged:
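Roughly 10 A. aegypti larvae per tube in tap water. Compound added from geometric dilutions of a 1 mg/100 µL DMSO stock, with the volume made up to 10 mL, for final 50 to 1 ppm. Tubes kept in darkness at 26-28 °C for 24 h, then lethality scored under lab light. Value is the minimal concentration (ppm) killing all larvae.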

For test [3], the system named is Cladosporium cucumerinum. Kind of test: Antifungal activity against Cladosporium cucumerinum assessed as minimum concentration required to inhibit fungal growth after 2 to 3 days by bioautographic TLC assay. It is filed as functional. The procedure, abridged:
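Stocks at 1 mg/mL in dichloromethane (nystatin in MeOH), geometrically diluted over 1 to 0.015 mg/mL. 10 µL of each dilution applied to silica gel TLC plates. Plates then covered with C. cucumerinum in nutritive medium and held 2-3 days in a moist atmosphere. Clear zones read against a dark grey background. Value is the minimal amount (µg) inhibiting growth; nystatin reference.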

Test [4] concerns Cladosporium cucumerinum. As to the kind of experiment: Antifungal activity against Cladosporium cucumerinum after 24 hrs by agar-dilution assay. It is filed as functional. A digest of the protocol:
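Test solutions made by geometric dilution in DMSO from a 3 mg/mL DMSO stock, added to Sabouraud agar in wells at a final 60 to 3 µg/mL. C. cucumerinum suspended in distilled water and spread over the agar. Plates sealed hermetically, 30 °C for 24 h. Value is the MIC (µg/mL). Compound-free growth controls; duplicates; nystatin reference at 10 to 0.1 µg/mL.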

For `CC(C)=CCc1c(O)cc(O)c(CC=C(C)C)c1/C=C/c1ccccc1` [LONGISTYLINE D], in test [1], the result was inactive. Besides, the Activity in test [2] turned out to be 6 ppm.

As for `CC(C)=CCc1c(O)cc2c(c1/C=C/c1ccccc1)CC(O)C(C)(C)O2` (stereo unspecified) [CHIRICANINE D], the outcome in test [1] was inactive. The Activity in test [2] is above 50 ppm.

Take `COc1c(CC=C(C)C)c(O)cc(/C=C/c2ccccc2)c1CC=C(C)C` [CHIRICANINE C]: the result in test [1] was inactive. In test [2], the Activity is reported as above 50 ppm.

As usually defined, the MIC is the lowest concentration that inhibits growth of the organism. Regarding `CC(C)=CCc1c(O)cc(/C=C/c2ccccc2)cc1O` [CHIRICANINE A], the Activity worked out at 5 µg in test [3] and 6 ppm in test [2]. This compound also showed an MIC in test [4] of 30 µg/mL (≈ 107 µM).

In the case of `C=C(C)[C@H]1Cc2c(ccc3c2O[C@@H]2COc4cc(OC)c(OC)cc4[C@@H]2C3=O)O1` [ROTENONE], in test [2], the Activity is given as 3 ppm.

On to `CC1(C)Oc2cc(/C=C/c3ccccc3)cc(O)c2C[C@@H]1O` [CHIRICANINE B], for which the result in test [1] was inactive. The Activity in test [2] is recorded as above 50 ppm.

As to NYSTATIN, in test [3], the Activity was 0.2 µg. The compound also had an MIC in test [4] of 1 µg/mL.

Regarding `COc1cc(/C=C/c2ccccc2)cc(OC)c1` [3,5-O-DIMETHYLPINOSYLVIN], in test [1], the result was inactive. In test [2], the Activity was determined as 3 ppm.
